Measured values reported in ChEMBL document CHEMBL4138193, “Novel indole and triazole based hybrid molecules exhibit potent anti-adipogenic and antidyslipidemic activity by activating Wnt3a/β-catenin pathway” (Eur J Med Chem, 2018).
The source made the active and inactive calls. The calls are words filed in the database; no cut-off is given here.

Legend:
[1] = species on record: Mus musculus; assay: Activation of Wnt3a/beta-catenin in differentiated mouse 3T3L1 cells assessed as down-regulation of AP2 protein expression at 20 uM after 16 to 24 hrs by Western blot analysis
Method in brief: (§1)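 3T3-L1 preadipocytes grown to confluence in high-glucose DMEM/10% FBS, then given differentiation media (0.5 mM IBMX, 5 µg/ml insulin, 250 nM dexamethasone) with or without 20 µM compound. Protein isolated at set time points, lysed with protease/phosphatase inhibitors, BCA-quantified, resolved by 8–12% SDS-PAGE, immunoblotted with ECL detection. β-actin loading control, densitometry normalized to actin, n=3.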

[2] = species on record: Mus musculus; assay: Activation of Wnt3a/beta-catenin in mouse 3T3L1 cells assessed as down-regulation of CDK6 expression at 20 uM after 16 to 24 hrs in presence of FH353 by Western blot analysis; assay type: cell-based
Method in brief: (§2)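 Confluent 3T3-L1 cells given differentiation media (IBMX/insulin/dexamethasone) with 20 µM compound, with or without the β-catenin/TCF inhibitor FH353 (10 µM). Proteins isolated at 16 and 24 h and Western blotted after SDS-PAGE and nitrocellulose transfer. Blocking in 5% milk/TBS-T, primary antibody overnight at 4 °C, chemiluminescent detection, β-actin control, three independent experiments.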

[3] = system: 3T3-L1; assay: Anti-adipogenic activity in mouse 3T3L1 cells assessed as inhibition of adipogenesis after 20 mins by Oil Red O staining based assay; assay type: functional, cell-based; conditions: 3T3-L1, 20 min
Method in brief: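 3T3-L1 preadipocytes differentiated with compound at 0.1, 1, 3, 10, 30, 100 and 300 µM. Oil red O absorbance read at 492 nm, concentrations log-transformed and fitted by non-linear regression to give IC50. Two to three independent experiments, mean ± SEM.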

[4] = species on record: Mus musculus; assay: Activation of Wnt3a/beta-catenin in mouse 3T3L1 cells assessed as down-regulation of CDK6 expression at 20 uM after 16 to 24 hrs by Western blot analysis; assay type: cell-based
Method in brief: (§3)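 3T3-L1 cells given MDI differentiation media (0.5 mM IBMX, 5 µg/ml insulin, 250 nM dexamethasone) with or without 20 µM compound. Proteins isolated at 16 and 24 h and probed by Western blot for CDK2, CDK4, CDK6, cyclin D1 and D3. Densitometry normalized to actin, n=3, mean ± SD, Student t test.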

[5] = species on record: Mus musculus; assay: Activation of Wnt3a/beta-catenin in differentiated mouse 3T3L1 cells assessed as upregulation of phosphorylated beta-catenin expression at 20 uM after 16 to 24 hrs by Western blot analysis; method in brief: as §1
[6] = species on record: Mus musculus; assay: Activation of Wnt3a/beta-catenin in mouse 3T3L1 cells assessed as down-regulation of CDK2 expression at 20 uM after 16 to 24 hrs by Western blot analysis; assay type: cell-based; method in brief: as §3
[7] = system: Syrian golden hamster; assay: Induction of reverse cholestrol transport in high fat diet-induced dyslipidemia Syrian Golden hamster model assessed as reduction in weight gain at 100 mg/kg, po administered for 1 week; assay type: functional, organism-based; conditions: Mesocricetus auratus
Method in brief: (§4)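 Male Syrian Golden hamsters on 45% kCal HFD, dosed 100 mg/kg p.o. in 0.5% NaCMC for one week, 4 per group. Food intake and body weight recorded daily. At the end, animals were saline-perfused and liver and eWAT were excised and weighed. Paraffin sections stained with H&E and imaged at 20x.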

[8] = system: Syrian golden hamster; assay: Anti-adipogenic activity in high fat diet-induced dyslipidemia Syrian Golden hamster model assessed as increase in beta-catenin levels in eWAT at 100 mg/kg, po administered for 1 week by Western blot analysis; assay type: functional, organism-based; conditions: Mesocricetus auratus
Method in brief: (§5)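 Male Syrian golden hamsters (8–10 wk, 100–120 g) fed 45% kcal HFD for 4 days, then dosed orally at 100 mg/kg in 0.5% NaCMC for one week, n=4 per group. Fenofibrate 100 mg/kg p.o. used as positive control. Epididymal WAT proteins Western blotted, three independent experiments.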

[9] = system: Syrian golden hamster; assay: Anti-adipogenic activity in high fat diet-induced dyslipidemia Syrian Golden hamster model assessed as decrease in PPARgamma levels in eWAT at 100 mg/kg, po administered for 1 week by Western blot analysis; assay type: functional, organism-based; conditions: Mesocricetus auratus; method in brief: as §5
[10] = system: 3T3-L1; assay: Anti-adipogenic activity in mouse 3T3L1 cells assessed as reduction in lipid accumulation at early differentiation stage at 20 uM measured up to 3 days by Oil Red O staining based leica microscopy; assay type: functional, cell-based
Method in brief: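 3T3-L1 or C3H10T1/2 cells given 20 µM compound in differentiation media for varied time periods, then stained with Oil red O. Imaged by microscopy at 10x, representative of three independent experiments.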

[11] = system: Syrian golden hamster; assay: Induction of reverse cholestrol transport in high fat diet-induced dyslipidemia Syrian Golden hamster model assessed as reduction in liver weight at 100 mg/kg, po administered for 1 week; assay type: functional, organism-based; conditions: Mesocricetus auratus; method in brief: as §4
[12] = species on record: Mus musculus; assay: Activation of Wnt3a/beta-catenin in differentiated mouse 3T3L1 cells assessed as upregulation of phosphorylated LRP6 expression at 20 uM after 16 to 24 hrs by Western blot analysis; method in brief: as §1
[13] = system: Syrian golden hamster; assay: Induction of reverse cholestrol transport in high fat diet-induced dyslipidemia Syrian Golden hamster model assessed as increase in ApoA mRNA expression in liver at 100 mg/kg, po administered for 1 week by qRT-PCR analysis; assay type: functional, organism-based; conditions: Mesocricetus auratus
[14] = system: Syrian golden hamster; assay: Induction of reverse cholestrol transport in high fat diet-induced dyslipidemia Syrian Golden hamster model assessed as increase in ABCG5 mRNA expression in eWAT at 100 mg/kg, po administered for 1 week by qRT-PCR analysis; assay type: functional, organism-based; conditions: Mesocricetus auratus
[15] = system: Syrian golden hamster; assay: Anti-dyslipidemic activity in high fat diet-induced dyslipidemia Syrian Golden hamster model assessed as reduction in serum LDL levels at 100 mg/kg, po administered for 1 week followed by overnight fasting post last dose by clinical bio-analyzer analysis; assay type: functional, organism-based; conditions: Mesocricetus auratus
Method in brief: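 Male Syrian golden hamsters (8–10 wk, 100–120 g), 4 per group, given 45% kcal HFD for 4 days, then 100 mg/kg p.o. in 0.5% NaCMC daily for one week alongside HFD. Blood taken from retro-orbital plexus after overnight fast. TG, HDL, LDL, ALT, AST measured on a clinical bio-analyzer and NEFA by kit. Mean ± SEM, one-way ANOVA with Bonferroni.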

[16] = species on record: Mus musculus; assay: Activation of Wnt3a/beta-catenin in mouse 3T3L1 cells assessed as down-regulation of CDK4 expression at 20 uM after 16 to 24 hrs by Western blot analysis; assay type: cell-based; method in brief: as §3
[17] = species on record: Homo sapiens; assay: Anti-adipogenic activity in human differentiated MSC assessed as reduction in lipid accumulation at 5 to 20 uM after 20 mins by Oil Red O staining based microscopic method; assay type: functional
Method in brief: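 C3H10T1/2 or hMSC adipocytes differentiated alongside 5, 10 or 20 µM compound in differentiation media, stained with Oil red O. Images taken by bright-field microscopy at 10x and 20x, representative of three independent experiments.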

[18] = species on record: Mus musculus; assay: Activation of Wnt3a/beta-catenin in mouse 3T3L1 cells assessed as down-regulation of CDK2 expression at 20 uM after 16 to 24 hrs in presence of FH353 by Western blot analysis; assay type: cell-based; method in brief: as §2

`Cc1ccc(S(=O)(=O)N(Cc2cn(Cc3cccc(F)c3F)nn2)Cc2cn(S(=O)(=O)c3ccc(C)cc3)c3ccccc23)cc1` was tested, and the Activity [1] was “Active”, the Activity [2] was “inactive” and the IC50 [3] was 1.7 µM. The Activity [4] was “Active”, the Activity [5] was “Active” and the Activity [6] was “Active”. The Activity [7] was “Active”, the Activity [8] was “Active” and the Activity [9] was “Active”. The Activity [10] was “Active”, the Activity [11] was “Active” and the Activity [12] was “Active”. For the same compound, the Activity [13] was “Active”, the Activity [14] was “Active” and the Activity [15] was “Active”. For the same compound, the Activity [16] was “Active”, the Activity [17] was “Active” and the Activity [18] was “inactive”.
